Screening results (PubChem)
Sampled rows, rich in hits. Any-hit rate of the full collection: about 3.2%.
Cneo AK release: Cryptococcus neoformans lysis via adenylate kinase release; C. neoformans lysis, adenylate kinase release luminescence, 4 h; normalised: neutral wells 0, clomiphene wells 100; lysis activity, % at 15 µM; 360,000 compounds, 0.2% hits; AID 651654;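 active means mean lysis activity across replicates of at least 80%, whatever share of replicates individually reach that level; inactive means mean lysis activity below 80%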
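Assay system: log-phase C. neoformans yeast / Quantity: yeast cell density of 5 × 10^6 cells/mL / Medium: fresh YPD growth medium / Compound: single dose / Timing: static 4 h at 37 °C with compound, 1 h detection / Measured by: adenylate kinase release luminescence / Read-out: lysis from increased AK signal / Benchmarks: Clomiphene as positive lysis control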
rRNA inh HTS: inhibitors of bacterial rRNA selective over humanized ribosomes; E. coli WT GFP vs humanized-ribosome RFP mutants, fluorescence, 24 h; stronger effect = lower value; DMSO median 0, no signal -100; GFP signal change (wild-type ribosome), % (test concentration not listed); 350,000 compounds, 1.6% hits;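 active means significant combined selectivity score with lowered wild-type GFP, culture density cut under 30%, mutant RFP and density less affected; inactive means any of these conditions unmet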
S100A4 inh HTS: blocks human S100A4 binding to myosin IIA peptide; 360,000 compounds, 0.14% hits; AID 652163; inhibition, % at 10.7 µM; P26447; S100A4/TAMRA-MyoIIA peptide fluorescence polarization;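 active means mean inhibition of at least 70% across replicates, with every replicate also reaching that level; inconclusive means mean inhibition reaches 70% but some replicates fall short; inactive means mean inhibition below 70%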
Target sequence (P26447 whole entry, looked up): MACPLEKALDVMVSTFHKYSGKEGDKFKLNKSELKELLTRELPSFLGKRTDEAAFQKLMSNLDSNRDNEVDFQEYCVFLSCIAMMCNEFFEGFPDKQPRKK
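incubation = readout 5 min after mixing, signal stable up to 60 min | system = S100A4 monomer protein | buffer or medium = HEPES pH 7.2 with CaCl2, KCl, NaCl, DTT, Triton | benchmarks = neutral control DMSO, positive control TFP | also added = fluorescent myosin IIA peptide, 5 nM | compound dosing = one concentration per compound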
DENV2 CPE rescue: protects cells from dengue virus 2 cytopathic effect; CPE inhibition, % at 9.99 µM; 350,000 compounds, 1.7% hits; DENV2-infected cells, cytopathic effect rescue, plate reader; in the data active means CPE inhibition above about 20%, passing the limit was not always enough; inconclusive means no clear call, values can overlap the other calls; tested in BHK-21 cells
PfHsp90 yeast 2: inhibits growth of yeast expressing Plasmodium falciparum Hsp90 | S. cerevisiae expressing PfHsp90, BacTiter-Glo ATP, 48 h; yeast lacking PDR1 and PDR3 efflux regulators | inhibition, % at 9.4 µM | 310,000 compounds, 0.32% hits;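 active means every replicate shows inhibition above about 80%, whatever the replicate mean, limit read from the data; inconclusive means mean inhibition reaches the set limit but some replicate falls short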
MLL AF4-AF9 inh: inhibitors of human MLL-AF4/AF9 interaction; P42568; AlphaScreen, biotin-AF4 peptide binding to FLAG-AF9; inhibition, % at 10 µM; AID 651704; 350,000 compounds, 0.47% hits;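 active means every replicate reaching a set inhibition limit, whatever the replicate mean, cut at about 25% in these data; inconclusive means mean inhibition reaches that limit but some replicates miss it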
Target sequence (P42568 whole entry, looked up): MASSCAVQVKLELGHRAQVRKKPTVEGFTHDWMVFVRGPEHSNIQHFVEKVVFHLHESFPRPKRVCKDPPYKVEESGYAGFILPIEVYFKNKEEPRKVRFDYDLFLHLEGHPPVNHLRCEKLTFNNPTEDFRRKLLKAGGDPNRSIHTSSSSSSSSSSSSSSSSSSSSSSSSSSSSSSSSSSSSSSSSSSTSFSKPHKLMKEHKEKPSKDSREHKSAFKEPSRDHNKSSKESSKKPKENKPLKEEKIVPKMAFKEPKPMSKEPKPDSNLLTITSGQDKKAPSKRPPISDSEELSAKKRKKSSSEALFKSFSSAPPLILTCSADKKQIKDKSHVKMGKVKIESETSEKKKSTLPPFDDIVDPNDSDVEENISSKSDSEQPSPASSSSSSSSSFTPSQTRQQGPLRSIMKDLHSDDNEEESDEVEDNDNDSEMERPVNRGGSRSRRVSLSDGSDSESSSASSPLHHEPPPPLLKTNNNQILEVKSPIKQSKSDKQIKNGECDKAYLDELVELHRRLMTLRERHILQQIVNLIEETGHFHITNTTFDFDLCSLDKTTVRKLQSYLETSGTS
AlphaScreen intf: counter-screen: AlphaScreen signal interference. shares compounds with MLL AF4-AF9 inh. signal luminescence. AC50, µM (top dose mostly 12 µM). 530 compounds, 45% hits. AID 720494; cut-off not given, nearly all actives have AC50 up to about 14 µM
Large screens that a line does not name were inactive (follow-up assays come after a bar, where shown).

CC=Cc1ccc2n(c1=O)C[C@H]1[C@H](CO)[C@@H](C(=O)NCCC)[C@@H]2N1C(=O)C1CCCC1 (mixture of isomers)	none (no result: PfHsp90 yeast 2)
COC1=C(Nc2ccccc2OC)C(=O)c2ccccc2C1=O	MLL AF4-AF9 inh 50.3 | AlphaScreen intf 7.93µM
Cn1ccc2c(N3CCCCCC3)cc3c(c21)C1CCC3C1 (stereo not drawn)	MLL AF4-AF9 inh 31 (no result: PfHsp90 yeast 2) | AlphaScreen intf inactive
CN(C)c1ccc(NC2=C(Cl)C(=O)c3ccccc3C2=O)cc1	MLL AF4-AF9 inh 63.8 | AlphaScreen intf 1.92µM
CO[C@H]1CN(C)C(=O)c2cc(NC(=O)C3CCOCC3)ccc2OC[C@@H](C)N(C(C)=O)C[C@H]1C	none (no result: PfHsp90 yeast 2)
CCC(=O)Nc1ccc2c(c1)OC[C@@H](C)NC[C@@H](C)[C@@H](OC)CN(C)C2=O	none (no result: PfHsp90 yeast 2)
Oc1cc(NCCN2CCOCC2)cc2cccnc12	MLL AF4-AF9 inh 27 | AlphaScreen intf 12µM
COc1cccc(CNCCc2c[nH]c3ccccc23)c1OCc1ccccc1	MLL AF4-AF9 inh 27 (no result: Cneo AK release) | AlphaScreen intf inactive
CCOC(=O)C1CN(S(=O)(=O)c2ccc(Cl)cc2)c2cc(S(=O)(=O)CC)ccc2O1 (stereo not drawn)	none (no result: Cneo AK release)
CCC(=O)N(C)C[C@H]1Oc2cc(-c3cccc(F)c3)ccc2S(=O)(=O)N([C@@H](C)CO)C[C@H]1C	none (no result: PfHsp90 yeast 2)
CCCCC(OC(=O)c1ccco1)C(=O)NCc1ccc(C)cc1 (stereo not drawn)	none
C#CCOCCOCCOCCNc1nc(N2CCN(C(=O)[C@H](CCCCN)n3cc(CCCC)nn3)CC2)nc(N2CCN(C(=O)[C@H](CCCCN)n3cc(CCCC)nn3)CC2)n1	MLL AF4-AF9 inh 26 | AlphaScreen intf inactive
COc1ccc(/C=C/C(=O)c2cc3c(cc2N)OCO3)cc1	MLL AF4-AF9 inh 38 (no result: Cneo AK release) | AlphaScreen intf inactive
CC(C)NC(=O)N(C)C[C@@H]1OCCCC[C@@H](C)Oc2ccc(NS(=O)(=O)c3ccc(F)cc3)cc2C(=O)N([C@H](C)CO)C[C@H]1C	none (no result: PfHsp90 yeast 2)
CCOc1cc(/C=N/N=C(N)N)ccc1OCc1ccc(Cl)cc1	MLL AF4-AF9 inh 27 | AlphaScreen intf inactive
COc1ccccc1Nc1c2c(nc3ccc(N)cc13)CCCC2	MLL AF4-AF9 inh 61 | AlphaScreen intf inactive
CO[C@@H]1CN(C)C(=O)c2ccc(NS(=O)(=O)c3ccccc3F)cc2OC[C@@H](C)N(S(C)(=O)=O)C[C@H]1C	none (no result: PfHsp90 yeast 2)
CC(C)C[C@@H](CN(N=O)[C@@H](Cc1ccccc1)CN(C)N=O)N(CCc1ccccc1)N=O	none
CN1CCN(C(c2ccccn2)c2cc(Cl)c3cccnc3c2O)CC1 (stereo not drawn)	PfHsp90 yeast 2 103, MLL AF4-AF9 inh 39 (no result: Cneo AK release) | AlphaScreen intf inactive
C[C@H]1CN([C@@H](C)CO)C(=O)c2cc(-c3ccccc3)cnc2O[C@H]1CN(C)C(=O)C1CCCCC1	none (no result: PfHsp90 yeast 2)
COC(=O)c1ccc2nc(C)cc(Nc3ccc(N(C)C)cc3)c2c1	MLL AF4-AF9 inh 32 | AlphaScreen intf inactive
O=C(C[C@H]1CC[C@@H]2[C@H](COC[C@@H](O)CN2S(=O)(=O)c2ccc(F)cc2)O1)NCC1CCCCC1	MLL AF4-AF9 inh 34 (no result: PfHsp90 yeast 2) | AlphaScreen intf inactive
CC(C)(C)OC(=O)N1CCCN(C(c2ccnc3ccccc23)c2nnnn2-c2ccc3c(c2)OCCO3)CC1 (stereo not drawn)	DENV2 CPE rescue inconclusive, MLL AF4-AF9 inh 36.2 (no result: Cneo AK release, PfHsp90 yeast 2) | AlphaScreen intf inactive
O=C1N[C@@H](c2ccccc2)COCc2cnnn2CC[C@H]1Cc1ccc(C(F)(F)F)cc1	none (no result: Cneo AK release, S100A4 inh HTS, DENV2 CPE rescue, PfHsp90 yeast 2, MLL AF4-AF9 inh)
Nc1ccccc1Nc1cc(-c2ccccc2)nn1-c1cccc(Cl)c1	DENV2 CPE rescue 20, MLL AF4-AF9 inh 31 (no result: Cneo AK release) | AlphaScreen intf inactive
C[C@H](CO)N1C[C@H](C)[C@@H](CN(C)S(=O)(=O)c2cn(C)cn2)Oc2c(NC(=O)CCC(F)(F)F)cccc2C1=O	none (no result: Cneo AK release, S100A4 inh HTS, DENV2 CPE rescue, PfHsp90 yeast 2, MLL AF4-AF9 inh)
CCN(CC)CCN(C(=O)c1ccc([N+](=O)[O-])cc1)c1nc2c(OC)cccc2s1	none (no result: Cneo AK release)
Oc1ccc(O)c(C=NNC(=S)NC2CC3CC2C2C=CCC32)c1 (stereo not drawn)	MLL AF4-AF9 inh 35 (no result: PfHsp90 yeast 2) | AlphaScreen intf 12µM
C#CCOCCOCCOCCNc1nc(N2CCN(C(=O)[C@H](CCCCN)n3cc([C@@H](N)CC(N)=O)nn3)CC2)nc(N2CCN(C(=O)[C@H](CCCCN)n3cc([C@@H](N)CC(N)=O)nn3)CC2)n1	MLL AF4-AF9 inh 37 | AlphaScreen intf inactive
Cc1ccc(S(=O)(=O)Nc2ccc3c(c2)CC(=O)N([C@@H](C)CO)C[C@H](C)[C@@H](CN(C)Cc2ccc(Oc4ccccc4)cc2)O3)cc1	none (no result: PfHsp90 yeast 2)
Nc1nccc(N2CCCCC2)n1	none (no result: PfHsp90 yeast 2)
COc1ccccc1-c1ccc([C@H]2[C@@H](CO)N3CCCCN(C(=O)c4ccncc4)C[C@H]23)cc1	none (no result: PfHsp90 yeast 2)
C(=C\c1ccncc1)/c1ccncc1	none (no result: Cneo AK release) | AlphaScreen intf inactive
CO[C@H]1CN(C)C(=O)c2ccc(NC(C)=O)cc2OC[C@H](C)N(CCc2ccccc2)C[C@@H]1C	none (no result: Cneo AK release, PfHsp90 yeast 2)
C[C@H]1CN([C@@H](C)CO)C(=O)c2cc(N(C)C)ccc2O[C@@H]1CN(C)Cc1ccc(Cl)c(Cl)c1	MLL AF4-AF9 inh 29 (no result: PfHsp90 yeast 2) | AlphaScreen intf inactive
Cc1ccc(S(=O)(=O)N(C)C[C@H]2OCCCC[C@H](C)Oc3ccc(NC(=O)Cc4ccccc4)cc3C(=O)N([C@H](C)CO)C[C@@H]2C)cc1	none (no result: PfHsp90 yeast 2)
COc1ccccc1N1CCN(/N=C/c2cccc(Cl)c2)CC1	MLL AF4-AF9 inh 26.7 | AlphaScreen intf inactive
COc1ccccc1N1CCN(/N=C/C=C\c2ccccc2[N+](=O)[O-])CC1	MLL AF4-AF9 inh 51.0 (no result: Cneo AK release) | AlphaScreen intf inactive
Cc1[nH]c2ccccc2c1N=Nc1ccccc1F	MLL AF4-AF9 inh 41 (no result: Cneo AK release) | AlphaScreen intf 8µM
C[C@@H]1CN([C@@H](C)CO)S(=O)(=O)c2ccc(-c3cncnc3)cc2O[C@H]1CN(C)Cc1cccnc1	none (no result: PfHsp90 yeast 2)
CCCC#Cc1ccc([C@H]2[C@@H](CO)N3CCCCN(S(=O)(=O)Cc4ccccc4)C[C@@H]23)cc1	none (no result: PfHsp90 yeast 2)
C[C@@H]1CN([C@H](C)CO)C(=O)Cc2cc(N(C)C)ccc2O[C@@H]1CN(C)Cc1ccc(Cl)c(Cl)c1	MLL AF4-AF9 inh 31 (no result: PfHsp90 yeast 2) | AlphaScreen intf inactive
